Measurements taken from ChEMBL document CHEMBL1148584, “Effect of polyamine homologation on the transport and biological properties of heterocyclic amidines” (J Med Chem, 2006).
Values belong to the molecule of their own block, whether it stands above or below them.

Columns and labels:
[1] = molecular target: Phosphodiesterase 1 (Bos taurus, UniProt Q01061+P14100); assay: Inhibition of bovine calmodulin-activated cAMP dependent phosphodiesterase; assay type: protein assay
In short: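 Crude bovine heart PDE preparation containing calmodulin and Ca²⁺ (0.2 milliunit). Incubated 20 min at 37 °C with 0.1 mM [8-³H]cAMP and graded drug concentrations in 30 mM Tris-HCl, 3 mM MgSO₄, 0.6 mM AMP. Stopped with ZnSO₄; Ba(OH)₂ precipitated AMP with BaSO₄; supernatant radioactivity counted. IC50 is the concentration giving 50% inhibition.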

[2] = tested on: CHO-MG; assay: Inhibition of cell growth in CHO-MG cells in the presence of DFMO; assay type: functional, cell-based; conditions: Cricetulus griseus
In short: (§1)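 L1210 cells seeded at 5 × 10⁴ cells/mL with conjugate added at seeding; CHO/CHO-MG plated at 2 × 10³ cells/mL with conjugate added after overnight (24 h). 5 mM DFMO added together with conjugate; medium contains 2 mM aminoguanidine. After 48 h, growth read by MTT formazan absorbance at 540 nm. IC50 is 50% growth inhibition; mean of three determinations.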

[3] = tested on: CHO-MG; assay: Selectivity for uptake in CHO cell line over CHO-MG cell line at 10 uM; assay type: functional, cell-based; conditions: Cricetulus griseus
In short: (§2)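 Ratio of intracellular conjugate level in CHO over CHO-MG cells. Both lines were exposed to conjugate 24 h after seeding at 2 × 10⁵ cells/mL, for 24 h with 2 mM aminoguanidine in the medium. Levels were measured by ion-pair HPLC of perchloric extracts and normalised to protein (nmol/mg).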

[4] = tested on: CHO; assay: Inhibition of cell growth in CHO cells in the presence of DFMO; assay type: functional, cell-based; conditions: Cricetulus griseus; in short: as §1
[5] = tested on: L1210; assay: Inhibition of cell growth in L1210 cells in the presence of DFMO; assay type: functional, cell-based; conditions: Mus musculus; in short: as §1
[6] = tested on: CHO; assay: Cellular uptake in CHO cells at 10 uM; assay type: ADME, cell-based, Cricetulus griseus; conditions: chinese hamster
In short: (§3)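 CHO (RPMI 1640, 10% FCS, 2 mM aminoguanidine) and CHO-MG (plus L-proline) cells seeded at 2 × 10⁵ cells/mL. Conjugate added 24 h after seeding and cells harvested 24 h later, then washed in cold 0.14 M NaCl and sonicated in 0.2 N HClO₄. Supernatant analysed by ion-pair reversed-phase HPLC (n-octanesulfonate), expressed as nmol/mg protein; mean ± SD of three determinations.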

[7] = tested on: CHO-MG; assay: Cellular uptake in CHO-MG cells at 10 uM; assay type: ADME, cell-based, Cricetulus griseus; conditions: chinese hamster; in short: as §3
[8] = tested on: CHO; assay: Cellular uptake in CHO cells at 50 uM; assay type: ADME, cell-based, Cricetulus griseus; conditions: chinese hamster; in short: as §3
[9] = tested on: L1210; assay: Intracellular level of conjugate in L1210 cells in the absence of DFMO at 10 uM; assay type: functional, cell-based; conditions: Mus musculus
In short: (§4)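 L1210 cells in RPMI 1640/10% FCS with 2 mM aminoguanidine, seeded at 4 × 10⁴ cells/mL. Conjugate, with or without 5 mM DFMO, added at seeding; cells cultured 48 h, washed in cold NaCl, and extracted with 0.2 N HClO₄. Conjugate and free putrescine, spermidine and spermine quantified by ion-pair HPLC (UV 254 nm, fluorescence ex 345/em 455 nm); normalised to protein. Student's t-test, p<0.05.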

[10] = tested on: L1210; assay: Intracellular level of putrescine in L1210 cells in the presence of DFMO at 10 uM; assay type: functional, cell-based; conditions: Mus musculus; in short: as §4
[11] = tested on: L1210; assay: Intracellular level of spermidine in L1210 cells in the absence of DFMO at 10 uM; assay type: functional, cell-based; conditions: Mus musculus; in short: as §4
[12] = tested on: L1210; assay: Intracellular level of conjugate in L1210 cells in the presence of DFMO at 10 uM; assay type: functional, cell-based; conditions: Mus musculus; in short: as §4
[13] = tested on: L1210; assay: Intracellular level of putrescine in L1210 cells in the absence of DFMO at 10 uM; assay type: functional, cell-based; conditions: Mus musculus; in short: as §4
[14] = Selectivity for uptake CHO cell line over CHO-MG cell line at 50 uM; assay type: functional, Cricetulus griseus; in short: as §2
[15] = tested on: L1210; assay: Intracellular level of spermine in L1210 cells in the absence of DFMO at 10 uM; assay type: functional, cell-based; conditions: Mus musculus; in short: as §4
[16] = tested on: L1210; assay: Intracellular level of spermine in L1210 cells in the presence of DFMO at 10 uM; assay type: functional, cell-based; conditions: Mus musculus; in short: as §4
[17] = tested on: CHO-MG; assay: Cellular uptake in CHO-MG cells at 50 uM; assay type: ADME, cell-based, Cricetulus griseus; conditions: chinese hamster; in short: as §3
[18] = tested on: L1210; assay: Intracellular level of spermidine in L1210 cells in the presence of DFMO at 10 uM; assay type: functional, cell-based; conditions: Mus musculus; in short: as §4
[19] = tested on: CHO-MG; assay: Cellular uptake in CHO-MG cells at 25 uM; assay type: ADME, cell-based, Cricetulus griseus; conditions: chinese hamster; in short: as §3
[20] = tested on: L1210; assay: Intracellular level of conjugate in L1210 cells in the absence of DFMO at 25 uM; assay type: functional, cell-based; conditions: Mus musculus; in short: as §4
[21] = tested on: L1210; assay: Intracellular level of conjugate in L1210 cells in the presence of DFMO at 25 uM; assay type: functional, cell-based; conditions: Mus musculus; in short: as §4
[22] = tested on: L1210; assay: Intracellular level of spermidine in L1210 cells in the presence of DFMO at 25 uM; assay type: functional, cell-based; conditions: Mus musculus; in short: as §4
[23] = tested on: CHO; assay: Cellular uptake in CHO cells at 25 uM; assay type: ADME, cell-based, Cricetulus griseus; conditions: chinese hamster; in short: as §3
[24] = tested on: L1210; assay: Intracellular level of spermine in L1210 cells in the presence of DFMO at 25 uM; assay type: functional, cell-based; conditions: Mus musculus; in short: as §4
[25] = tested on: L1210; assay: Intracellular level of putrescine in L1210 cells in the absence of DFMO at 25 uM; assay type: functional, cell-based; conditions: Mus musculus; in short: as §4
[26] = tested on: L1210; assay: Intracellular level of spermidine in L1210 cells in the absence of DFMO at 25 uM; assay type: functional, cell-based; conditions: Mus musculus; in short: as §4
[27] = tested on: L1210; assay: Intracellular level of putrescine in L1210 cells in the presence of DFMO at 25 uM; assay type: functional, cell-based; conditions: Mus musculus; in short: as §4
[28] = Selectivity for uptake in CHO cell line over CHO-MG cell line at 25 uM; assay type: functional, Cricetulus griseus; in short: as §2
[29] = tested on: L1210; assay: Intracellular level of spermine in L1210 cells in the absence of DFMO at 25 uM; assay type: functional, cell-based; conditions: Mus musculus; in short: as §4
[30] = tested on: L1210; assay: Intracellular level of spermine in L1210 cells in the absence of DFMO at 20 uM; assay type: functional, cell-based; conditions: Mus musculus; in short: as §4
[31] = tested on: L1210; assay: Intracellular level of putrescine in L1210 cells in the presence of DFMO at 20 uM; assay type: functional, cell-based; conditions: Mus musculus; in short: as §4
[32] = tested on: L1210; assay: Intracellular level of polyamine in L1210 cells in the presence of DFMO at 20 uM; assay type: functional, cell-based; conditions: Mus musculus; in short: as §4
[33] = tested on: L1210; assay: Intracellular level of conjugate in L1210 cells in the absence of DFMO at 20 uM; assay type: functional, cell-based; conditions: Mus musculus; in short: as §4
[34] = tested on: L1210; assay: Intracellular level of spermine in L1210 cells in the presence of DFMO at 20 uM; assay type: functional, cell-based; conditions: Mus musculus; in short: as §4
[35] = tested on: L1210; assay: Intracellular level of spermidine in L1210 cells in the presence of DFMO at 20 uM; assay type: functional, cell-based; conditions: Mus musculus; in short: as §4
[36] = tested on: L1210; assay: Intracellular level of putrescine in L1210 cells in the absence of DFMO at 20 uM; assay type: functional, cell-based; conditions: Mus musculus; in short: as §4
[37] = tested on: L1210; assay: Intracellular level of spermidine in L1210 cells in the absence of DFMO at 20 uM; assay type: functional, cell-based; conditions: Mus musculus; in short: as §4

SMILES: CN(c1ccccc1)C1c2ccccc2N=C(NCCCCN)C1(C)C (configuration not stated)
IC50 [1]: 51 µM | IC50 [2]: 13 µM | Ratio [3]: 1.1 | IC50 [4]: > 100 µM | IC50 [5]: 33 µM | Drug uptake [6]: 13 nmol/mg | Drug uptake [7]: 12 nmol/mg

SMILES: CN(c1ccccc1)C1c2ccccc2N=C(NCCCNCCCCN)C1(C)C (configuration not stated)
Drug uptake [19]: 3.1 nmol/mg | IC50 [1]: 30 µM | IC50 [2]: > 100 µM | Drug uptake [20]: 0.64 nmol/mg | Drug uptake [21]: 0.66 nmol/mg | Drug uptake [22]: 1.4 nmol/mg | Drug uptake [23]: 2.9 nmol/mg | Drug uptake [24]: 10 nmol/mg | Drug uptake [25]: 0.65 nmol/mg | Drug uptake [26]: 21 nmol/mg | Drug uptake [27]: 0.12 nmol/mg | Selectivity ratio [28]: 1 | Drug uptake [29]: 10 nmol/mg

SMILES: OCCCNC1=Nc2ccccc2CC1
IC50 [1]: > 500 µM

SMILES: NCCCCNCCCNC1=Nc2ccccc2CC1
Drug uptake [19]: 2.2 nmol/mg | Drug uptake [9]: 4.3 nmol/mg | IC50 [1]: > 500 µM | Drug uptake [11]: 14.5 nmol/mg | Ratio [3]: 6.9 | Drug uptake [12]: 8.2 nmol/mg | IC50 [5]: > 100 µM | Drug uptake [23]: 15.4 nmol/mg | Drug uptake [6]: 11 nmol/mg | Drug uptake [15]: 7.1 nmol/mg | Drug uptake [16]: 12.1 nmol/mg | Selectivity ratio [28]: 7 | Drug uptake [7]: 1.6 nmol/mg | Drug uptake [18]: 3.2 nmol/mg

Further lines, with some results ahead:

Drug uptake [8]: 3.3 nmol/mg | IC50 [1]: 8 µM | IC50 [5]: 2.3 µM | Drug uptake [17]: 3.2 nmol/mg
SMILES: CN(c1ccccc1)C1c2ccccc2N=C(NCCCNCCCCNCCCN)C1(C)C (configuration not stated)
Drug uptake [9]: 1.8 nmol/mg | Drug uptake [10]: 0.02 nmol/mg | Drug uptake [11]: 16 nmol/mg | Drug uptake [12]: 2.6 nmol/mg | Drug uptake [13]: 0.41 nmol/mg | Selectivity ratio [14]: 1 | Drug uptake [15]: 9.5 nmol/mg | Drug uptake [16]: 7.6 nmol/mg | Drug uptake [18]: 0.6 nmol/mg

IC50 [1]: > 500 µM
SMILES: NCCCCNCCCN [SPERMIDINE]
IC50 [2]: > 100 µM

IC50 [1]: > 500 µM
SMILES: NCCCNCCCCNCCCN [SPERMINE]
IC50 [2]: > 100 µM

Drug uptake [19]: 7.2 nmol/mg | IC50 [1]: 70 µM | IC50 [5]: 56 µM | Drug uptake [23]: 8.1 nmol/mg
SMILES: CNc1cccc2c1[C@H](C)C[C@]1(C)C(NCCCCN)=Nc3ccccc3[C@H]21
Drug uptake [30]: 8.9 nmol/mg | IC50 [2]: 30 µM | IC50 [4]: 57 µM | Drug uptake [31]: 1 nmol/mg | Drug uptake [32]: 8.2 nmol/mg | Drug uptake [33]: 23 nmol/mg | Drug uptake [34]: 10 nmol/mg | Drug uptake [35]: 2.1 nmol/mg | Selectivity ratio [28]: 1.1 | Drug uptake [36]: 1.6 nmol/mg | Drug uptake [37]: 14 nmol/mg
